Results from different studies.
Compare with care: the assays were run in different laboratories.
Read-out: cell growth or viability

The IC50 of `Clc1ccc(OC2=CC(c3ccc[nH]3)=N/C2=C\NC23CC4CC(CC(C4)C2)C3)cc1` is reported as 14.5 µM (HepG2; MTT; 48 h).
`CCSc1nc(C2CC2)cc(C(F)(F)F)n1` gave a CC50 of greater than 60 µM (HEK-293T; ATP luminescence; 24 h).
For `COc1ccccc1C(=O)/C=C/c1cn(Cc2cn(-c3ccnc4cc(Cl)ccc34)nn2)c2ccccc12`, the viability was greater than 90% (HepG2; MTT; 100 µM, 24 h).
For `O[C@@H](CN1CCN(C(c2ccccc2)c2ccccc2)CC1)c1cc(Cl)cc2c1-c1ccc(Cl)cc1C2`, the CC50 was greater than 50 µM (HepG2; 48 h).
For `COc1ccc2[nH]c(C(=O)Nc3nc(CC(=O)NN=Cc4cccc5ccccc45)cs3)cc2c1` (mixture of isomers), the IC50 was 24.2 µM (HepG2; MTT).
With `O[C@@H](CNCCN1CCN(C(c2ccccc2)c2ccccc2)CC1)c1cc(Cl)cc2c1-c1ccc(Cl)cc1C2` the CC50 was 27.1 µM (HepG2; MTT; 72 h).
For `CC[S+]([O-])c1nc(-c2ccccc2)cc(C(F)(F)F)n1` (stereo not shown), the CC50 was greater than 60 µM (HEK-293T; ATP luminescence; 24 h).
The CC50 of `CCCCNCC(O)c1cc(Cl)cc2c1-c1ccc(Cl)cc1C2` (racemic) is reported as 6.4 µM (HepG2; 48 h).
For `CCS(=O)(=O)c1nc(C2CC2)cc(C(F)(F)F)n1`, the CC50 was 29 µM (HEK-293T; ATP luminescence; 24 h).
With `O=C(Cc1csc(NC(=O)c2cc3ccccc3[nH]2)n1)NN=Cc1cccc2ccccc12` (mixture of isomers) the IC50 was 36 µM (HepG2; MTT).
